The source of these data is paper PMC3705926 (Journal of ethnopharmacology, 2010).

Experiment [1] has as its system 2ERE-luciferase reporter (ER) in MCF-7 cells. As to the kind of experiment: 2ERE-luciferase reporter gene assay in transiently transfected MCF-7 cells. As to conditions: 1 μg/ml, 16 h. Type of experiment: cell-based, human.
For experiment [2], the target named is T1, 5-HT7 (Homo sapiens, UniProt P34969). The experiment in a line: Serotonin 5-HT7 receptor radioligand binding. Particulars: read-out: IC50, binding to serotonin receptor 5-HT7.
T1 sequence (P34969 whole entry): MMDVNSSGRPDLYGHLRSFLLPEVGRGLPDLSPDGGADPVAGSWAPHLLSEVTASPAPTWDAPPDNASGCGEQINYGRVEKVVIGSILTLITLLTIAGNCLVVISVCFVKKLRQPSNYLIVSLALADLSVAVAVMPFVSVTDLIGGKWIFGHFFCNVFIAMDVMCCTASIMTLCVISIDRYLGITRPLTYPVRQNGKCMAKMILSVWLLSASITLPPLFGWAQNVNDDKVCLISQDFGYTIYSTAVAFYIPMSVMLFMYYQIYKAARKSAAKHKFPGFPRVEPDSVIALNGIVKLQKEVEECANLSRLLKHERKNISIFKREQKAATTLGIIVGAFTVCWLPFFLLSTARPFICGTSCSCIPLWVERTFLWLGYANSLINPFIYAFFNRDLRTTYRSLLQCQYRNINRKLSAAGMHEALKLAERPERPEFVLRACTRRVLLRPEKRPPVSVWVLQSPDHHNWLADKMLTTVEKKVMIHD
Experiment [3] has as its target T1, 5-HT7. The experiment in a line: GTP shift experiment, [3H]LSD binding with or without 100 μM GTP.
In another experiment the target is T2, 5-HT1A (Homo sapiens, UniProt P08908).
T2 sequence (P08908 1-422): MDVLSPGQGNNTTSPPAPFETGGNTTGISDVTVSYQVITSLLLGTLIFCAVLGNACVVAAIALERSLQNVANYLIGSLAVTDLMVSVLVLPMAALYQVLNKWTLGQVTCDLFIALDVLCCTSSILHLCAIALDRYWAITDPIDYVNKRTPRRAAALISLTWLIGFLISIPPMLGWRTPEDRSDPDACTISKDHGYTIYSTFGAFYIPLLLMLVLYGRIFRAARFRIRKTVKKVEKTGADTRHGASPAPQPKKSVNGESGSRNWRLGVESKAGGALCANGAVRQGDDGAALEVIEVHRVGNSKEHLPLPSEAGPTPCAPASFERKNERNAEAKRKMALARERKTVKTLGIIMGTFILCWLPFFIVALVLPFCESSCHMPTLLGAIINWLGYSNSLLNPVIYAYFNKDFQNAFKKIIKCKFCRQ
The experiment in a line: Serotonin 5-HT1A receptor radioligand binding. As to conditions: read-out: IC50, binding to serotonin receptor 5-HT1A. The method, boiled down:
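Competition binding used Cos M6 cell membrane homogenate with [3H]5-CT (1.0 nM final) in 100 mM Tris-HCl, 1 mM EDTA, 1% ascorbic acid, pH 7.7, at 37°C for 30 min. Binding was stopped by rapid filtration and four ice-cold buffer washes, then counted by scintillation. IC50 came from non-linear curve fitting of at least triplicate determinations.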

Setting [4] is: [3H]-LSD displacement, absence of GTP, two-site fit.

For 5, 6-Z-fadyenolide [Compound 2], the “fold increase in luciferase activity” value in experiment [1] is recorded as 9.8 fold. Besides, on 5-HT7 [2], the IC50 (in general, the concentration that gives 50% inhibition) was 23.2 µM.
Regarding piperolide [Compound 3], the “fold increase in luciferase activity” value in experiment [1] stood at 8.4 fold. At 5-HT7 [2], the IC50 stood at 34.7 µM.
For the substance “9, 10-methylenedioxy-5, 6-Z-fadyenolide [Compound 1]”, in experiment [1], the “fold increase in luciferase activity” value is “not active”. Also, on 5-HT7 [3] (setting [4]), the “IC50, high-affinity state” value was 14.0 ng/mL; the “IC50, low affinity state” value came to 37.7 µg/mL; the “Ki, high-affinity state” value was found to be 8.48 ng/mL; the “Ki, low affinity state” value was determined as 26.7 ng/mL. On 5-HT7 [3] (from GTP shift of the binding curve), the “agonist/antagonist character at the 5-HT7 receptor” value was “partial agonist”. At 5-HT7 [3] (with 100 μM GTP), the “IC50 after addition of GTP (monophasic, low-affinity state)” value was 11.5 µg/mL and the “Ki after addition of GTP” value worked out at 6.88 mg/mL. For the same substance, the 50% inhibitory concentration (IC50) at 5-HT1A stood at 16.1 µM. Besides, at 5-HT7 [2], the concentration for half-maximal inhibition (IC50) was found to be 8.3 µM.
